# Reference: PMC7953034 (Journal of Pesticide Science, 2021)
# Like-named read-outs stand apart in the source and are kept apart here.
# Legend:
# [1] = biological target: T1, DmNobo (Drosophila melanogaster, UniProt Q7JYX0); conditions: crystal structure PDB ID: 6KEP; cited from earlier work
# [2] = biological target: T1, DmNobo; assay: GST activity inhibition assay; format: biochemical
# Summary of the method: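 Recombinant DmNobo from E. coli was used. Test compounds were serially diluted two-fold in DMSO (stock series from 2.5 mM down), then premixed with enzyme and GSH before 3,4-DNADCF was added. The final mix was 100 mM sodium phosphate pH 6.5, 25 ng·mL⁻¹ DmNobo, 1 mM GSH, 0.005% Tween 20 and 1 µM substrate. Fluorescence of the conjugate (ex 485/em 538 nm) was read every 30 s for 3 min. Relative activity was activity with/without compound; IC50 was taken from duplicate assays, with SD.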
# [3] = biological target: T1, DmNobo; assay: Crystal structures of DmNobo complexed with inhibitors; conditions: for # of bound molecules in the H-site: crystal structure of DmNobo complex; for Conformational change of Phe39: apo vs compound-bound; for GSH requirement for binding: crystals soaked with or without GSH; for GS-conjugation: observed in crystal structure with GSH
# Summary of the method: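 DmNobo was expressed in E. coli BL21(DE3) from a pCold III construct and purified by GSH affinity and size-exclusion chromatography. Crystals were grown over 34% (v/v) PPG400, 80 mM Bis-Tris pH 6.4. They were soaked 2 days in 42.5% PPG400, 100 mM Bis-Tris pH 6.4 with 30 mM test compound, ±10 mM GSH, then flash-frozen. Synchrotron data were phased by molecular replacement using apo DmNobo. Contacts were defined as ≤4.0 Å.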
# T1 sequence (Q7JYX0 whole entry): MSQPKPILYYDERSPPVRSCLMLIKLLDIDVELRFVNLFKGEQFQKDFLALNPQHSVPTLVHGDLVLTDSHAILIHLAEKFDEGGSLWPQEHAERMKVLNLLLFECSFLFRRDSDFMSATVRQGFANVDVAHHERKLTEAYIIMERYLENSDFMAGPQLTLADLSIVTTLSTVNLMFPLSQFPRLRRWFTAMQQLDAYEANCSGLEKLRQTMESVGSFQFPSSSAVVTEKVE
structure (smiles),measurement,setting,value
"C[C@]12CC[C@@H]3c4ccc(O)cc4CC[C@H]3[C@@H]1CC[C@@H]2O [17β-Estradiol, 17β-estradiol]",# of bound molecules in the H-site,[1],1
"COc1cccc(C2=NC(C)(C)NC(c3cc(Br)ccc3O)C2)c1 (stereo not drawn) [TDP011, 4-bromo-2-[4-(3-methoxyphenyl)-2,2-dimethyl-5,6-dihydro-1H-pyrimidin-6-yl]phenol]",IC50,[2],6.72 ± 1.48 µM
same,# of bound molecules in the H-site,[3],1
same,Conformational change of Phe39,[3]; crystal structure,YES
same,GSH requirement for binding,[3],GSH-dependent and YES
same,GS-conjugation,[3],YES
"O=C1CS(=O)(=O)N(Cc2ccc(F)cc2)c2ccsc21 [TDP012, 1-(4-fluorobenzyl)-1H-thieno[3,2-c][1,2]thiazin-4(3H)-one 2,2-dioxide]",IC50,[2],3.1 ± 0.77 µM
same,# of bound molecules in the H-site,[3],1
same,Conformational change of Phe39,[3]; crystal structure,YES
same,GSH requirement for binding,[3],GSH-dependent and YES
same,GS-conjugation,[3],YES
"Cc1ccc(C(C)(C)C)cc1S(=O)(=O)Nc1ccccc1C(=O)O [TDP013, 2-(5-tert-butyl-2-methyl-benzenesulfonylamino)-benzoic acid]",IC50,[2],8.94 ± 1.65 µM
same,Different conformations of the inhibitor in subunits A and B,[3]; crystal structure,YES
same,# of bound molecules in the H-site,[3],1
same,Conformational change of Phe39,[3]; crystal structure,YES
"Nc1ccc(N2CCc3sccc3C2)nc1 [TDP015, 6-(6,7-dihydrothieno[3,2-c]pyridin-5(4H)-yl)-3-pyridinamine]",IC50,[2],3.32 ± 0.81 µM
same,# of bound molecules in the H-site,[3],2
same,Conformational change of Phe39,[3]; crystal structure,YES
same,GSH requirement for binding,[3],GSH-dependent and YES
same,GS-conjugation,[3],YES
"CC1(C)CC(=O)CC(=O)C1 [TDP045, 5,5-dimethyl-1,3-cyclohexanedione]",IC50,[2],> 1000 µM
same,inhibitory activity against DmNobo (in words),"[2]; GSH-conjugation activity, 3,4-DNADCF",did not exhibit a strong inhibitory activity
same,# of bound molecules in the H-site,[3],1
same,GS-conjugation,[3],YES
